The results in this text go back to ChEMBL document CHEMBL4354843, “Structure-Based Design of a Potent and Selective Covalent Inhibitor for SRC Kinase That Targets a P-Loop Cysteine” (J Med Chem, 2020).

The subject of experiment [1] is ALK tyrosine kinase receptor (Homo sapiens), Q9UM73 [C1156Y]. Nature of the experiment: Binding affinity to wild-type human partial length ALK C1156Y mutant (I1088 to E1409 residues) expressed in mammalian expression system assessed as residual binding level at 1 uM by Kinomescan method relative to control.
Experiment [2] has as its system Serine/threonine-protein kinase B-raf (Homo sapiens), P15056 [V600E]. Put plainly: Binding affinity to human partial length BRAF V600E mutant (S429 to E741 residues) expressed in mammalian expression system assessed as residual binding level at 1 uM by Kinomescan method relative to control. Summed up: (§1)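 KinomeScan active site-directed competition binding panel (468 kinases), compound tested at 1 μM. Result expressed as remaining kinase signal versus DMSO control (percent of control).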

Experiment [3] deals with Calcium/calmodulin-dependent protein kinase type 1D (Homo sapiens) (UniProt Q8IU85). Nature of the experiment: Binding affinity to wild-type human partial length CAMK1D (M1 to K299 residues) expressed in bacterial expression system assessed as residual binding level at 1 uM by Kinomescan method relative to control.
The target in experiment [4] is Peripheral plasma membrane protein CASK (Homo sapiens) (UniProt O14936). Nature of the experiment: Binding affinity to wild-type human partial length CASK (M1 to H315 residues) expressed in mammalian expression system assessed as residual binding level at 1 uM by Kinomescan method relative to control.
Experiment [5] deals with Cyclin-dependent kinase 2 (Homo sapiens) (UniProt P24941). Nature of the experiment: Binding affinity to wild-type human full length CDK2 (M1 to L298 residues) expressed in bacterial expression system assessed as residual binding level at 1 uM by Kinomescan method relative to control. Summed up: (§2)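 Active-site-directed KinomeScan competition binding panel covering 468 kinases, compound tested at 1 μM. Each readout is the kinase signal remaining with compound, expressed as a percentage of the DMSO control. […]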

The target in experiment [6] is Cyclin-dependent kinase 4 (Homo sapiens) (UniProt P11802). Nature of the experiment: Binding affinity to wild-type human full length CDK4 (M1 to E303 residues) expressed in mammalian expression system assessed as residual binding level at 1 uM by Kinomescan method relative to control. Summed up:
as §2

Experiment [7] has as its target Cyclin-dependent kinase 9 (Homo sapiens) (UniProt P50750). Put plainly: Binding affinity to wild-type human full length CDK9 (M1 to F372 residues) expressed in bacterial expression system assessed as residual binding level at 1 uM by Kinomescan method relative to control. Summed up: as §2
For experiment [8], the target named is Casein kinase II subunit alpha' (Homo sapiens) (UniProt P19784). Nature of the experiment: Binding affinity to wild-type human full length CSNK2A2 (M1 to R350 residues) expressed in mammalian expression system assessed as residual binding level at 1 uM by Kinomescan method relative to control. In short, it runs like this:
as §2

Experiment [9] deals with Dual specificity tyrosine-phosphorylation-regulated kinase 2 (Homo sapiens) (UniProt Q92630). Put plainly: Binding affinity to wild-type human full length DYRK2 (M1 to S528 residues) expressed in mammalian expression system assessed as residual binding level at 1 uM by Kinomescan method relative to control. Summed up: as §2
The target of experiment [10] is Receptor tyrosine-protein kinase erbB-3 (Homo sapiens) (UniProt P21860). Put plainly: Binding affinity to wild-type human partial length ERBB3 (G684 to A987 residues) expressed in mammalian expression system assessed as residual binding level at 1 uM by Kinomescan method relative to control.
Experiment [11] deals with Tyrosine-protein kinase Fer (Homo sapiens) (UniProt P16591). Put plainly: Binding affinity to wild-type human partial length FER (S542 to T822 residues) expressed in bacterial expression system assessed as residual binding level at 1 uM by Kinomescan method relative to control.
Experiment [12] deals with Mast/stem cell growth factor receptor Kit (Homo sapiens), P10721 [L576P]. Nature of the experiment: Binding affinity to human partial length KIT L576P mutant (Y545 to D952 residues) expressed in bacterial expression system assessed as residual binding level at 1 uM by Kinomescan method relative to control. Summed up: as §1
Experiment [13] has as its target MAP kinase-activated protein kinase 5 (Homo sapiens) (UniProt Q8IW41). Nature of the experiment: Binding affinity to wild-type human partial length MAPKAPK5 (M1 to D322 residues) expressed in mammalian expression system assessed as residual binding level at 1 uM by Kinomescan method relative to control.
The target of experiment [14] is Serine/threonine-protein kinase 38-like (Homo sapiens) (UniProt Q9Y2H1). Nature of the experiment: Binding affinity to wild-type human partial length NDR2 (N34 to E447 residues) expressed in bacterial expression system assessed as residual binding level at 1 uM by Kinomescan method relative to control. Summed up:
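Active-site-directed competition binding panel of 468 kinases (KinomeScan), compound at 1 μM. The read-out is kinase remaining bound, given as a percentage of the DMSO control. […]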

Experiment [15] has as its target Phosphatidylinositol 4-phosphate 5-kinase type-1 gamma (Homo sapiens) (UniProt O60331). Put plainly: Binding affinity to wild-type human partial length PIP5K1C (M1 to T668 residues) expressed in mammalian expression system assessed as residual binding level at 1 uM by Kinomescan method relative to control.
Experiment [16] deals with Serine/threonine-protein kinase N2 (Homo sapiens) (UniProt Q16513). Nature of the experiment: Binding affinity to wild-type human partial length PKN2 (E634 to C984 residues) expressed in bacterial expression system assessed as residual binding level at 1 uM by Kinomescan method relative to control.
The target of experiment [17] is Protein kinase C delta type (Homo sapiens) (UniProt Q05655). Put plainly: Binding affinity to wild-type human partial length PRKCD (Q328 to D676 residues) expressed in bacterial expression system assessed as residual binding level at 1 uM by Kinomescan method relative to control.
The target in experiment [18] is Serine/threonine-protein kinase RIO3 (Homo sapiens) (UniProt O14730). Put plainly: Binding affinity to wild-type human full length RIOK3 (M1 to E519 residues) expressed in bacterial expression system assessed as residual binding level at 1 uM by Kinomescan method relative to control. In short, it runs like this:
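Active-site-directed competition binding screen across a 468-kinase panel, run with the test compound at 1 μM. The read-out is the kinase signal remaining relative to a DMSO control, reported as a percentage. […]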

The target in experiment [19] is Serine/threonine-protein kinase Sgk1 (Homo sapiens) (UniProt O00141). Nature of the experiment: Binding affinity to wild-type human partial length SGK (I60 to L431 residues) expressed in mammalian expression system assessed as residual binding level at 1 uM by Kinomescan method relative to control.
Experiment [20] deals with TGF-beta receptor type-1 (Homo sapiens) (UniProt P36897). Put plainly: Binding affinity to wild-type human partial length TGFBR1 (D179 to M503 residues) expressed in bacterial expression system assessed as residual binding level at 1 uM by Kinomescan method relative to control.
In experiment [21] the target is Serine/threonine-protein kinase tousled-like 2 (Homo sapiens) (UniProt Q86UE8). Nature of the experiment: Binding affinity to wild-type human partial length TLK2 (E424 to N749 residues) expressed in bacterial expression system assessed as residual binding level at 1 uM by Kinomescan method relative to control.

In the case of `C=CC(=O)Nc1ccccc1Nc1nc(Nc2ccc(N3CCN(C)CC3)cc2)ncc1C(=O)Nc1c(C)cccc1Cl`, the Activity in experiment [1] is 99%; in experiment [2], 100%; in experiment [3], 100%; in [4], 73%; in [5], 100%; in experiment [6] it was 97%. Besides, the Activity came out at 100% in [7]; 100% in [8]; 89% in [9]; 89% in experiment [10]; 100% in experiment [11]; 65% in [12]. The Activity in [13] was determined as 100%; in experiment [14] it was 93%; in experiment [15] it was 100%; in [16], 100%; in experiment [17], 100%; in experiment [18], 92%. Moreover, the Activity in experiment [19] turned out to be 95%; in [20], 100%; in [21], 100%.
